Source: PubChem
Compounds with a hit are over-represented: about 3.8% of the library has one in this group of screens.
MrgX1 antagonist: antagonists of human MrgX1 receptor, primary screen, HEK293 cells, Fluo-4 calcium flux. 1.3% of 310,000 active. B-score at 10 µM. AID 588676, 2011. Mas-related G-protein coupled receptor member X1 (Homo sapiens), Q96LB2. BAM8-22 antagonism; stronger effect = lower value;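 active = calcium-response B-score plate-corrected more than 3 library SD below zero, starting fluorescence within 5 deviations, no agonist response on first addition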;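 note: peak minus trough fluorescence over baseline after final BAM8-22 challenge near maximal dose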
Target sequence (Q96LB2 whole entry, looked up): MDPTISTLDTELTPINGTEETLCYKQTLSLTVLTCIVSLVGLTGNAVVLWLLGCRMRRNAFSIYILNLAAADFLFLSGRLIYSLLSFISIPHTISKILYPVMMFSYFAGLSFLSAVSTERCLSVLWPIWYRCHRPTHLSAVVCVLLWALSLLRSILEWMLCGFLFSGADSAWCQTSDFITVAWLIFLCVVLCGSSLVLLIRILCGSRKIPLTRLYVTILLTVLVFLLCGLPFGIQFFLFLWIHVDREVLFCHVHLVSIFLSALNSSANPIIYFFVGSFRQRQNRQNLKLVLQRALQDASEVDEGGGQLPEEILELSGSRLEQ
MrgX1 agonist: agonists of human MrgX1 receptor, primary screen, HEK293 cells, Fluo-4 calcium flux; 0.44% of 310,000 active; Fluo-4 calcium fluorescence, agonist mode; stronger effect = higher value; Mas-related G-protein coupled receptor member X1 (Homo sapiens), Q96LB2; B-score at 10 µM; AID 588627, 2011;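 active = calcium response B-score plate-corrected fluorescence ratio at least 3 library SD, with starting fluorescence B-score inside 5 SD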
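Assay system: stable human MrgX1 HEK293 cell line. Quantity: 15,000 cells per well. Schedule: cells plated overnight, dye loaded 0.5 h 37 °C, 0.5 h room temperature. Detection: Fluo-4 NW calcium-flux fluorescence, kinetic read. Read-out basis: peak-minus-minimum fluorescence over baseline, converted to B scores. Control set: positive and negative control wells on each plate.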
Hep lipid drop: inhibitors of hepatocyte lipid droplet formation, primary screen, imaging, high-throughput imaging, BODIPY stain; 0.4% of 240,000 active; AID 1656, 2009; inhibition, % at 6.5 µM; AML12 mouse hepatocytes, oleate lipid droplets;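 active = lipid droplet intensity inhibited by at least 50%, with more than 500 cells counted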
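System: AML12 hepatocytes (mouse). Probe or stimulus: oleic acid at 100 µM to induce lipid droplet formation. Times: overnight treatment with compound plus oleate. Detection: Image-based BODIPY and DAPI two-channel analysis. Evaluation: percent inhibition of filter-corrected integrated lipid droplet intensity per well.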
RGS4 pot: RGS4 potentiators or activators, primary screen, cell-based, HEK293 M3R inducible RGS4, calcium flux | 0.92% of 310,000 active | AID 463111, 2010 | B-score at 10 µM | carbachol calcium flux Fluo4; stronger effect = lower value;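 active = B-score of the integrated calcium signal more than 4 SD below the library mean, with starting fluorescence not abnormally high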;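 note: negative B-score means reduced calcium response which marks RGS4 activation or potentiation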
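System: HEK293 FlpIn-TREx cells, stable M3R, doxycycline-inducible RGS4. Timing: overnight RGS4 induction, 30 min dye load 37 °C, 20 min compound RT. Also added: carbachol, ECmax concentration. Measured by: Fluo4 fluorescence kinetic imaging of calcium. Evaluation: integrated calcium ratio converted to B score.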
MrgX1 PAM: positive allosteric modulators of MrgX1, primary screen, HEK293 cells, Fluo-4 calcium flux; AID 588675, 2011; B-score at 10 µM; Mas-related G-protein coupled receptor member X1 (Homo sapiens), Q96LB2; 0.63% of 310,000 active; FDSS; stronger effect = higher value;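 active = plate-corrected calcium response at least 3 library SD above typical, normal starting fluorescence, not activating the receptor alone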;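 note: compound read alongside a low EC10 to EC30 dose of BAM8-22 agonist; peak minus trough fluorescence over baseline measured at the second addition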
RGS4 block: RGS4 inhibitors, primary screen, cell-based, HEK293 M3R inducible RGS4, calcium flux; 0.45% of 310,000 active; AID 463165, 2010; Regulator of G-protein signaling 4 (Homo sapiens), P49798; B-score at 10 µM; Fluo-4 calcium flux; stronger effect = higher value; triggered by carbachol at its EC20;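 active = B-score, a plate-corrected calcium signal, over three deviations above library mean, with baseline fluorescence within five deviations of library mean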;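 note: RGS4 expression induced by doxycycline in cells with stable M3 receptor; B-score is computed from the integrated fluorescence ratio over baseline after carbachol; higher B-score means a larger calcium signal and so more RGS4 inhibition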
Target sequence (P49798 whole entry, looked up): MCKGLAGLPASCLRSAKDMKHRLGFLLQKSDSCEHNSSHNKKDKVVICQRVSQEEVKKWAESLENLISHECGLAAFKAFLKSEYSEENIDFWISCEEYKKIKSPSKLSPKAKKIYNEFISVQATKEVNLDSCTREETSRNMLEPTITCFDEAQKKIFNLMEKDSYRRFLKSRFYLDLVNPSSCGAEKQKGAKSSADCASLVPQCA
RGS4 block valid: enhanced carbachol calcium response, M3R/RGS4 cells, RGS4 inhibitor project, cell-based, validation screen, HEK293 M3R/RGS4, calcium flux; shares compounds with RGS4 block; calcium response, % at 10 µM; 65% of 1,700 active; AID 492999, 2010; carbachol calcium Fluo-4 fluorescence; carbachol added at its EC20; 0 = buffer wells, 100 = carbachol control;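 active = duplicate-averaged calcium response above the buffer-only control mean plus 5 SD of those controls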;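 note: integrated fluorescence ratio F max minus min over baseline F0; higher response in RGS4-induced cells means RGS4 inhibition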
M3R Ca ctr: carbachol calcium response in non-induced M3R cells, confirmation, counter-screen for RGS4 inhibitor project, cell-based, HEK293 M3R. shares compounds with RGS4 block. carbachol calcium Fluo-4; submaximal (EC20) carbachol stimulus; buffer wells 0%, carbachol control wells 100%. activity (percent), % at 10 µM. 20% of 1,900 active. AID 493000, 2010; call rule not given here;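 note: RGS4 induction absent so cells express M3R without RGS4; higher means more calcium signal and flags a non-specific hit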
RGS4 inh ctr2: second RGS4 inhibitor counter-screen in uninduced cells lacking carbachol; shares compounds with RGS4 block; calcium response (agonist-mode artifact), % at 10 µM; HEK293 M3R/RGS4 non-induced, Fluo-4 calcium, no carbachol; normalised: buffer wells 0%, carbachol wells 100%; 22% of 1,900 active;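 active = duplicate-averaged calcium rise in uninduced cells above buffer wells' mean plus 5 SD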
An asterisk follows results filed as active.

For Nc1ccc(-c2cc(-c3cccc(N)c3)nc(-c3ccccc3)n2)cc1 the results were MrgX1 antagonist inactive, MrgX1 agonist inactive, Hep lipid drop 32.1, RGS4 pot inactive, MrgX1 PAM inactive, RGS4 block inactive, RGS4 block valid inactive, M3R Ca ctr inactive and RGS4 inh ctr2 inactive.
Screening COC(=O)c1nn(C23CC4CC(CC(C4)C2)C3)c2c1C(=O)N(c1ccc(Br)cc1)C2=O returned MrgX1 antagonist inactive, MrgX1 agonist inactive, Hep lipid drop 4.7, RGS4 pot inactive, MrgX1 PAM inactive, RGS4 block 5.87*, RGS4 block valid 7.5%*, M3R Ca ctr inactive and RGS4 inh ctr2 inactive.
`COCCNC(=O)CN1C(=O)NC(c2ccccc2)(c2ccccc2)C1=O` gave MrgX1 antagonist inactive, MrgX1 agonist inactive, Hep lipid drop -1.9, RGS4 pot inactive, MrgX1 PAM inactive and RGS4 block inactive.
COc1cc(C2C3=C(CCCC3=O)Nc3c2c(C)nn3-c2cccc(C)c2)cc(OC)c1O (stereo not drawn) was read as MrgX1 antagonist inactive, MrgX1 agonist inactive, Hep lipid drop 6.6, RGS4 pot inactive, MrgX1 PAM inactive, RGS4 block 6.34*, RGS4 block valid 13.5%*, M3R Ca ctr 40.0%* and RGS4 inh ctr2 inactive.
Screening CN1CCC(=C2c3ccccc3C=Cc3ccccc32)CC1 returned MrgX1 antagonist inactive, MrgX1 agonist inactive, Hep lipid drop -15.1, RGS4 pot inactive, MrgX1 PAM inactive and RGS4 block inactive.
For CCCCC1=CC2=C(c3ccco3)C(=O)C(C)(OC(=O)c3ccc(OC)cc3)C(=O)C2=CN1CCCN(CC)CC (stereo not drawn) the results were MrgX1 antagonist inactive, MrgX1 agonist inactive, Hep lipid drop 5.4, RGS4 pot inactive, MrgX1 PAM inactive, RGS4 block inactive, RGS4 block valid inactive, M3R Ca ctr inactive and RGS4 inh ctr2 inactive.
For CCOc1ccc(/C=C/[N+](=O)[O-])c2ccccc12 the results were MrgX1 antagonist inactive, MrgX1 agonist 41.9*, RGS4 pot inactive, MrgX1 PAM inactive, RGS4 block 23*, RGS4 block valid 45.0%*, M3R Ca ctr inactive and RGS4 inh ctr2 27.0%*.
Screening COc1cc(/C=C2\SC(=S)N(C(C(=O)O)c3ccccc3)C2=O)ccc1O (stereo not drawn) returned MrgX1 antagonist inactive, MrgX1 agonist inactive, Hep lipid drop 1.8, RGS4 pot inactive, MrgX1 PAM inactive and RGS4 block inactive.
COC(=O)c1c(NC(=O)CSc2nnc(-c3ccco3)n2C)sc(C)c1C was read as MrgX1 antagonist inactive, MrgX1 agonist inactive, Hep lipid drop -10.2, RGS4 pot inactive, MrgX1 PAM inactive and RGS4 block inactive.
For CCN1CC(CN(C)Cc2cn(-c3ccc(C)cc3)nc2-c2cccc(C)c2)CC1=O (stereo not drawn) the results were MrgX1 antagonist inactive, MrgX1 agonist inactive, Hep lipid drop -10.3, RGS4 pot inactive, MrgX1 PAM inactive and RGS4 block inactive.
Cc1ccc(OCC(=O)NNC(=S)NC(=O)C2CC2)c(C)c1 was read as MrgX1 antagonist inactive, MrgX1 agonist inactive, Hep lipid drop 3.1, RGS4 pot inactive, MrgX1 PAM inactive and RGS4 block inactive.
For Cc1ccc(C(C2=C(O)CC(C)(C)CC2=O)C2C(=O)CC(C)(C)CC2=O)s1 (stereo not drawn) the results were MrgX1 antagonist inactive, MrgX1 agonist inactive, RGS4 pot inactive, MrgX1 PAM inactive, RGS4 block 13.7*, RGS4 block valid 35.0%*, M3R Ca ctr 44.0%* and RGS4 inh ctr2 inactive.
For COc1cccc(NC(=O)c2ccc3c(O)c(S(=O)(=O)c4ccccc4)c(=O)[nH]c3c2)c1 the results were MrgX1 antagonist inactive, MrgX1 agonist inactive, Hep lipid drop -24.1, RGS4 pot inactive, MrgX1 PAM inactive and RGS4 block inactive.
Screening CCOC(=O)c1c(-c2ccccc2)oc2ccc(OCC(O)CN(C)C)cc12 (stereo not drawn) returned MrgX1 antagonist inactive, MrgX1 agonist inactive, Hep lipid drop -25.9, RGS4 pot inactive, MrgX1 PAM inactive and RGS4 block inactive.
O=C(O)c1ccc(Cn2cc(/C=C\[N+](=O)[O-])c3ccccc32)o1 was read as MrgX1 antagonist inactive, MrgX1 agonist inactive, Hep lipid drop -1.8, RGS4 pot inactive, MrgX1 PAM inactive, RGS4 block inactive, RGS4 block valid inactive, M3R Ca ctr inactive and RGS4 inh ctr2 inactive.
For O=C1Nc2ccccc2/C1=N/N=C/c1ccc(-c2ccc([N+](=O)[O-])cc2)o1 the results were Hep lipid drop 13.8, RGS4 pot inactive, RGS4 block 4.83*, RGS4 block valid 7.5%*, M3R Ca ctr 35.0%* and RGS4 inh ctr2 inactive.
Screening O=C(NCC1OCCCN1S(=O)(=O)c1ccc(F)cc1)C(=O)NC1CCCC1 (stereo not drawn) returned MrgX1 antagonist inactive, MrgX1 agonist inactive, Hep lipid drop -9.7, RGS4 pot inactive, MrgX1 PAM inactive, RGS4 block inactive, RGS4 block valid inactive, M3R Ca ctr inactive and RGS4 inh ctr2 inactive.
For CC1(C)CC(=O)C(C(C2=C(O)CC(C)(C)CC2=O)c2ccc(Br)s2)C(=O)C1 (stereo not drawn) the results were MrgX1 antagonist inactive, MrgX1 agonist inactive, Hep lipid drop -2.5, RGS4 pot inactive, MrgX1 PAM inactive, RGS4 block 18.1*, RGS4 block valid 87.5%*, M3R Ca ctr inactive and RGS4 inh ctr2 74.0%*.
